The values below come from PubChem BioAssay AID624431 (The Scripps Research Institute Molecular Screening Center, 2012).

The target of this assay is Arf-GAP with SH3 domain, ANK repeat and PH domain-containing protein 1 (Homo sapiens) (UniProt Q9ULH1). Briefly: ASAP1 GAP activity inhibitors, confirmation, biochemical, fluorescence polarization, human, triplicate (AID 624431). Conditions: ASAP1-stimulated Arf1 GTPase, GDP fluorescence polarization; at 16.5 µM; active compounds read high. An outline of the steps:
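System: ASAP1 GAP domain protein (residues 325-724) / Medium: HEPES, pH 7.5 / Also added: Arf1 Δ17-GTP substrate / Dosing: single dose, 16.5 µM final test compound / Incubation: 20-min ASAP1–compound and 120-min Arf1-GTP steps at 25 °C, 60-min tracer / Technique: FP readout via GDP Alexa 633 tracer displacement from antibody / Read-out: % inhibition vs no-ASAP1 controls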
For orientation: In fluorescence polarisation assays a small probe gives low polarisation when free and higher when bound to something large.

This is one part of the list. Values without a mark were called inactive. Active and inactive are the calls of the source.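 Rule for the calls: active = mean inhibition over triplicates exceeds the hit threshold derived for the earlier primary screening run (cut at about 25% in these data); inactive = the rest.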

Sequence of Arf-GAP with SH3 domain, ANK repeat and PH domain-containing protein 1 (Homo sapiens) (Q9ULH1 325-724 limits assumed): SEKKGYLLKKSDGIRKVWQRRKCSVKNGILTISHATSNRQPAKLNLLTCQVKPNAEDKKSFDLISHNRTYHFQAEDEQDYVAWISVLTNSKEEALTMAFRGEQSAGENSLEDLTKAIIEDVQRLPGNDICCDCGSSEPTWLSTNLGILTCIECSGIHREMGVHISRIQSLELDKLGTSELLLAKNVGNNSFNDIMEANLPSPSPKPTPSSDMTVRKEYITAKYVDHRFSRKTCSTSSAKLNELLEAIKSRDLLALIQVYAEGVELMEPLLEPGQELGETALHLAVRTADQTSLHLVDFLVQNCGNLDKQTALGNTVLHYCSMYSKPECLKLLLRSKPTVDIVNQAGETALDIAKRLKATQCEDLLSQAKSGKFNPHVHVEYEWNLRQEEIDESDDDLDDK

For `CCN(CC)c1ccc2cc(C(N)=O)/c(=N\NC(=O)c3ccncc3)oc2c1`, the inhibition (in general, the change of the read-out against control, counted positive when it falls) was 87.2% (active). The same measure for `CCOC(=O)c1ccc(Nc2cc3ccccc3c(=O)[nH]2)cc1`: 9.9%; for `OCCNc1nc(Nc2ccc(Cl)c(Cl)c2)nc2ccccc12`: 26.6% (active). As to `COc1ccc(/C=N/Nc2ncnc3sc4c(c23)CCCC4)cc1O`, the inhibition was 26.2% (active). The same measure for `C=CCC[C@@H](CCCCC)OC(=O)/C=C/[C@@H](O)[C@H](O)C[C@H](O)CC=C`: 1.35%; for `Cc1cccc(-n2ncc(Cl)c(Cl)c2=O)c1`: -3.51%; for `COc1ccc(-n2nnnc2SCC(=O)c2ccc(OC)c(OC)c2)cc1`: 30.7% (active). The same measure for `O=c1/c(=C/c2ccc(CNS(=O)(=O)c3ccccc3)o2)sc2n1CCN=2`: -9.13%; for `CCN1CCN(CCNC(=O)c2ccc3c(c2)NC(=O)/C(=C\c2ccc(OC)c(OC)c2)S3)CC1`: 94% (active).

With `CC(=O)Nc1cc(-c2ccc(N3CCN(C)CC3)cc2)cn2c(-c3ccc(F)cc3)cnc12`, the inhibition was 40.5% (active). The same measure for `COC(=O)c1ccc(NCC(=O)c2ccccc2)cc1`: -2.85%; for `CC(=O)c1cccc(-c2cnc3c(NC=O)cc(-c4ccc(N5CCN(C)CC5)cc4)cn23)c1`: 77.7% (active).

On to `COc1ccc(C(CNC(=O)c2cccc(S(=O)(=O)Nc3ccccc3Cl)c2)N2CCOCC2)cc1` (stereo not given), for which the inhibition was 16.6%.

Take `COc1cc(/C=N/Nc2nn3cnnc3c3ccccc23)cc(OC)c1OC`: the inhibition is 39% (active). Next, `O=C(NC1=CC(=O)c2ccccc2C1=O)c1ccccc1`: 13.6%.
